# Experiments:
# [1] = target: T1, Protein deacetylase HDAC6 (Homo sapiens, UniProt Q9UBN7); test: Inhibition of full length human recombinant N-terminal GST-tagged HDAC6 (1 to 1215 residues) expressed in sf9 cells preincubated with enzyme followed by fluorogenic Arg-His-Lys-Lys(Ac)-AMC substrate addition measured after 2 hrs by fluorescence assay
# T1 sequence (Q9UBN7 whole entry): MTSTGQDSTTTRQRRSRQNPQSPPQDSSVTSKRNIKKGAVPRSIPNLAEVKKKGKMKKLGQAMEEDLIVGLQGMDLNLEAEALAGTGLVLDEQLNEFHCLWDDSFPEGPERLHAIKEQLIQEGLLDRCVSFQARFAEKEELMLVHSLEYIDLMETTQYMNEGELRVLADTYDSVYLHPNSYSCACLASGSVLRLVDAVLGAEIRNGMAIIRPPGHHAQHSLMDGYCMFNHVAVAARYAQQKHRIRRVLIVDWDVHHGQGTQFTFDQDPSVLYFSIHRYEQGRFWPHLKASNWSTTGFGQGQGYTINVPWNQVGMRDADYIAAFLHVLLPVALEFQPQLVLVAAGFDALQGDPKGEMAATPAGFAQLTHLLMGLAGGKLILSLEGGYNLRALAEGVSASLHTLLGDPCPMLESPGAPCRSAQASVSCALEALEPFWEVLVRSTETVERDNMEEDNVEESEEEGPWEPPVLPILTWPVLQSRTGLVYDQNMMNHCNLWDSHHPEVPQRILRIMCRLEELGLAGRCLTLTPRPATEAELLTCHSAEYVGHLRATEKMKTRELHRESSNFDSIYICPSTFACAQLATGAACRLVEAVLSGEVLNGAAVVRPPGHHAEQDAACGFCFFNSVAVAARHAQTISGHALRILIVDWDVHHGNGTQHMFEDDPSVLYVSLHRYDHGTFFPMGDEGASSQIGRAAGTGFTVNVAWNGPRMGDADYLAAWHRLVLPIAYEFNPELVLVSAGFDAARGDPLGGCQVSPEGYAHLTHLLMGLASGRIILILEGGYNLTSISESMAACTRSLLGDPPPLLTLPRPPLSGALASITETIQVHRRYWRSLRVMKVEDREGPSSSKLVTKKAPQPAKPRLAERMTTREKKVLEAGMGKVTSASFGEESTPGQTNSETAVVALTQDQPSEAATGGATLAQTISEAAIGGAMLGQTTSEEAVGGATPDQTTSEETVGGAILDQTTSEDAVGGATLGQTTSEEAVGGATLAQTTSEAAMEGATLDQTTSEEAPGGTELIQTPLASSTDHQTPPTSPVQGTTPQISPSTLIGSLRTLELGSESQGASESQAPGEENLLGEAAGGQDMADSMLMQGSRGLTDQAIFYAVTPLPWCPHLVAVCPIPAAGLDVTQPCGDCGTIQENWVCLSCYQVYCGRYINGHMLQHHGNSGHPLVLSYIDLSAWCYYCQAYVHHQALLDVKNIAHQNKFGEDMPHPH
# [2] = Antiproliferative activity against human HCT116 cells after 72 hrs by MTT assay; type: functional, cell-based; settings: HCT-116, 72 h
# How it was run: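 MTT viability after 72 h exposure. Cells seeded at 2500/well and left 24 h before compound addition; DMSO at 0.5% v/v final. MTT added in FBS-free medium for 3 h at 37 °C, formazan dissolved in DMSO, absorbance read at 570 nm. IC50 from a sigmoidal fit of % viability vs log concentration; triplicates on separate occasions using two different stock solutions.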
# [3] = target: T2, Tyrosine-protein kinase JAK2 (Homo sapiens, UniProt O60674); test: Inhibition of JAK2 (unknown origin) preincubated for 20 mins followed by [33P]ATP addition measured after 120 mins by Hotspot assay
# [4] = Antiproliferative activity against human MCF7 cells after 72 hrs by MTT assay; type: functional, cell-based; settings: MCF7, 72 h
# [5] = Antiproliferative activity against human MDA-MB-231 cells after 72 hrs by MTT assay; type: functional, cell-based; settings: MDA-MB-231, 72 h
# [6] = Antiproliferative activity against human PC3 cells after 72 hrs by MTT assay; type: functional, cell-based; settings: PC-3, 72 h
# [7] = target: T2, Tyrosine-protein kinase JAK2; test: Inhibition of JAK2 (unknown origin)
# Histone deacetylase 1 = Histone deacetylase 1 (Homo sapiens, UniProt Q13547); test: Inhibition of full length human recombinant C-terminal FLAG/His-tagged HDAC1 (1 to 482 residues) expressed in sf21 cells preincubated with enzyme followed by fluorogenic Arg-His-Lys-Lys(Ac)-AMC substrate addition measured after 2 hrs by fluorescence assay
# cells = type: functional, cell-based; settings: Homo sapiens, HEL 92.1.7, 36 h
# [8] = Antiproliferative activity against human HL60 cells; type: functional, cell-based; settings: HL-60
# [9] = Antiproliferative activity against human Jurkat cells; type: functional, cell-based
# T2 sequence (O60674 whole entry): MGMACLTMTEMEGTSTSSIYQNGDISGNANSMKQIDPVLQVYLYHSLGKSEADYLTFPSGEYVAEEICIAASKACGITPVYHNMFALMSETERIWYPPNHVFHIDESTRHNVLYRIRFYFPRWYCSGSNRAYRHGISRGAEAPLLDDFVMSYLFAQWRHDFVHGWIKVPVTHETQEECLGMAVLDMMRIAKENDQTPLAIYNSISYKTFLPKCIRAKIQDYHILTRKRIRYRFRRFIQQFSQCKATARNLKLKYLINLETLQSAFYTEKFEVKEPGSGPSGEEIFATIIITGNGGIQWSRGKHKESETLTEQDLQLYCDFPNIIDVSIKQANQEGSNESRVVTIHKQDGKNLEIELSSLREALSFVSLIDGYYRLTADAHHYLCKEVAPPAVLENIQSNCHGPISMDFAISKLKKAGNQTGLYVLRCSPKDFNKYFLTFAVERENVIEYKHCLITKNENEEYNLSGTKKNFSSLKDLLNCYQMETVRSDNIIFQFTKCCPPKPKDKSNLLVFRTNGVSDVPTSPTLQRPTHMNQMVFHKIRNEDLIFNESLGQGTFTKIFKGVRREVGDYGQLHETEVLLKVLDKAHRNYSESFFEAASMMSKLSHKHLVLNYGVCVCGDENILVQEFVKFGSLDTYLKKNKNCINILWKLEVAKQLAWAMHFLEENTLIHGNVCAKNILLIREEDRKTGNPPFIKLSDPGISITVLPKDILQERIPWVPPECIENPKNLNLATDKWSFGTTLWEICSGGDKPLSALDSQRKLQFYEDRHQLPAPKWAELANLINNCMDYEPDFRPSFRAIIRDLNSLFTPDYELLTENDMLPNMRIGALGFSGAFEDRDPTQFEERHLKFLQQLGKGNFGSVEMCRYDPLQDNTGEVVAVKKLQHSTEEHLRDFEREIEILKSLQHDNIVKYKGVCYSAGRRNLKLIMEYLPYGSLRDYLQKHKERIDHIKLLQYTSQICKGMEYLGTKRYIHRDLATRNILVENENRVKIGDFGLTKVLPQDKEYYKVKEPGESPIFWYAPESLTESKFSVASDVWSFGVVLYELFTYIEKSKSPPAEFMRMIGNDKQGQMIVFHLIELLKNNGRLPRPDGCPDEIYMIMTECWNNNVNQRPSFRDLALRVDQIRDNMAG
# Sequence of Histone deacetylase 1 (Q13547 whole entry, the tested form may be a part): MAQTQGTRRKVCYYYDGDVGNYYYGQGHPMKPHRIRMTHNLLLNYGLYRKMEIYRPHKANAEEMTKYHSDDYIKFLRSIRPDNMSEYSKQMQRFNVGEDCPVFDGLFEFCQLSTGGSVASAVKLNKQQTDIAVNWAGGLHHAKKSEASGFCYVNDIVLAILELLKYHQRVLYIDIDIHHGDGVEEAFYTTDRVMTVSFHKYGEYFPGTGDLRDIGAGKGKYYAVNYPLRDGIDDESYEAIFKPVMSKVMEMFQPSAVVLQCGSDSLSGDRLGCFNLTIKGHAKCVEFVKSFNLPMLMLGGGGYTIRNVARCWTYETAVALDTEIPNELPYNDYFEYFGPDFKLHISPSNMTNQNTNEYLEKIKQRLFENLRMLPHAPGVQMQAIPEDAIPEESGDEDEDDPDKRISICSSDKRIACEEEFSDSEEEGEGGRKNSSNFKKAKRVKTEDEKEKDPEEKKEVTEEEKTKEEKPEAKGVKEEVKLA
SMILES,IC50 [1],IC50 [3],IC50 [7],IC50 (Histone deacetylase 1),IC50 (cells),IC50 [2],IC50 [4],IC50 [5],IC50 [6],IC50 [8],IC50 [9]
O=C(O)CCCCCCOc1ccc2cc1COC/C=C/COCc1cccc(c1)-c1ccnc(n1)N2,2.8 µM,0.00257 µM,,,,6.06 µM,20 µM,12 µM,8.76 µM,,
O=C(CCCOc1ccc2cc1COC/C=C/COCc1cccc(c1)-c1ccnc(n1)N2)NO,0.51 µM,,,2.4 µM,,3.64 µM,2.78 µM,5.91 µM,4.61 µM,,
O=C(NO)C1CCN(CCOc2ccc3cc2COC/C=C/COCc2cccc(c2)-c2ccnc(n2)N3)CC1,0.899 µM,0.00097 µM,,,,1.2 µM,1.68 µM,3.41 µM,2.79 µM,,
O=C(O)C1CCN(CCOc2ccc3cc2COC/C=C/COCc2cccc(c2)-c2ccnc(n2)N3)CC1,> 100 µM,,< 0.039 µM,,,8.2 µM,,10.7 µM,,,
O=C(NO)c1ccc(NCCOc2ccc3cc2COC/C=C/COCc2cccc(c2)-c2ccnc(n2)N3)cc1,0.395 µM,0.00171 µM,,,,3.2 µM,3.84 µM,8.69 µM,4.58 µM,,
O=C(CCCCCC(=O)Nc1ccc(NCCOc2ccc3cc2COC/C=C/COCc2cccc(c2)-c2ccnc(n2)N3)cc1)NO,0.0025 µM,0.0069 µM,,,> 2 µM,,,,> 100 µM,> 4 µM,> 4 µM
O=C(NO)c1cccc(NCCOc2ccc3cc2COC/C=C/COCc2cccc(c2)-c2ccnc(n2)N3)c1,2.9 µM,0.009 µM,,,,2.01 µM,,> 50 µM,> 100 µM,,
O=C(O)CCCCCCCOc1ccc2cc1COC/C=C/COCc1cccc(c1)-c1ccnc(n1)N2,10 µM,,< 0.039 µM,,,8.04 µM,27.7 µM,17.1 µM,22.8 µM,,
CN1CCc2c(c3ccccc3n2Cc2ccc(C(=O)NO)cc2)C1 [TUBASTATIN A],,,,,> 2 µM,2 µM,3.7 µM,10.4 µM,8.6 µM,> 4 µM,> 4 µM
O=C(O)CCCOc1ccc2cc1COC/C=C/COCc1cccc(c1)-c1ccnc(n1)N2,,0.047 µM,,,,124 µM,,53.5 µM,,,
O=C(CCCCOc1ccc2cc1COC/C=C/COCc1cccc(c1)-c1ccnc(n1)N2)NO,0.107 µM,0.00245 µM,,3.09 µM,,1.41 µM,7.87 µM,12.7 µM,10.1 µM,,
O=C(NO)c1ccc(OCCOc2ccc3cc2COC/C=C/COCc2cccc(c2)-c2ccnc(n2)N3)cc1,0.066 µM,0.00127 µM,,,,,,,1.6 µM,,

# Now from value to compound, other results behind:
IC50 [1],IC50 [3],IC50 [7],IC50 (Histone deacetylase 1),IC50 (cells),SMILES,IC50 [2],IC50 [4],IC50 [5],IC50 [6],IC50 [8],IC50 [9]
45 µM,,< 0.039 µM,,,O=C(O)CCCCCOc1ccc2cc1COC/C=C/COCc1cccc(c1)-c1ccnc(n1)N2,41 µM,,19.9 µM,,,
53 µM,,< 0.039 µM,,,O=C(O)c1cccc(NCCOc2ccc3cc2COC/C=C/COCc2cccc(c2)-c2ccnc(n2)N3)c1,59.2 µM,,21.4 µM,,,
,,< 0.039 µM,,,O=C(O)CCCCOc1ccc2cc1COC/C=C/COCc1cccc(c1)-c1ccnc(n1)N2,36 µM,,25.9 µM,,,
64 µM,< 0.039 µM,,,,O=C(O)c1ccc(NCCOc2ccc3cc2COC/C=C/COCc2cccc(c2)-c2ccnc(n2)N3)cc1,,,46 µM,,,
> 100 µM,,< 0.039 µM,,,O=C(O)c1ccc(OCCOc2ccc3cc2COC/C=C/COCc2cccc(c2)-c2ccnc(n2)N3)cc1,29.7 µM,,54.2 µM,,,
0.0023 µM,0.03 µM,,,> 2 µM,O=C(CCCCCCC(=O)Nc1ccc(NCCOc2ccc3cc2COC/C=C/COCc2cccc(c2)-c2ccnc(n2)N3)cc1)NO,,,3.43 µM,> 100 µM,> 4 µM,> 4 µM
2.6 µM,0.00231 µM,,,,O=C(O)CCCCCCC(=O)Nc1ccc(NCCOc2ccc3cc2COC/C=C/COCc2cccc(c2)-c2ccnc(n2)N3)cc1,2.7 µM,,,,,

# — ChEMBL document CHEMBL3877241 (J Med Chem, 2016)
